Experimental data published in article PMC8108386 (Chemical Science, 2020).
Like-named read-outs stand apart in the source and are kept apart here.

Key:
[1] = Observations on stability and behaviour in solution; format: physicochemical; conditions: 37 °C, extended periods of time, absence of a light trigger
[2] = test system: female C57BL/6J mice; test: Maximum tolerated dose, dose escalation, intraperitoneal injection; format: in vivo, mouse
Method in brief: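 A dose-escalation safety study in mice used intraperitoneal injection at doses up to 100 mg kg−1. MTD was assigned from the appearance of observable toxicity.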

[3] = test system: SKMEL28 cells; test: Photocytotoxicity at high fluence and irradiance, Modulight ML8500; format: cell-based, human
Method in brief: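 SKMEL28 photocytotoxicity was tested with a well-by-well illumination system that sets wavelength, fluence and irradiance separately for each well, allowing higher fluences and irradiances than whole-plate sources. Light-only control wells were included.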

[4] = test system: B16F10 tumor; format: in vivo, C57BL/6NCrl mice; conditions: for protection from tumor growth (tumor-free mice): challenged with live B16F10 cells
Method in brief: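 B16F10 cells were treated in vitro with test compound (1.40 μM) plus light. Cells collected 4 h and 12 h post-treatment were pooled and injected SC into the left flank of female and male C57BL/6NCrl mice, with PBS as control. After 7 days, untreated B16F10 cells were injected into the right flank. Tumor growth and tumor-free survival were followed, and hazard ratios derived.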

[5] = test system: human melanoma SKMEL28 cells; test: Cytotoxicity and photocytotoxicity, resazurin, 384-well, UTA; format: cell-based; conditions: visible vs. 733 nm
[6] = test system: A375, B16F10 and SKMEL28 melanoma cell lines; test: Dark and light cytotoxicity stated for all three melanoma cell lines; format: cell-based; conditions: read-out: dark EC50 values, toward all three melanoma cell lines
Method in brief: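 Log-phase A375, B16F10 and SKMEL28 melanoma cells were seeded and dosed with test compound (1 nM to 300 μM) in the dark. They were incubated 48 h, and viability was read by resazurin assay. EC50 is the concentration that reduces relative viability by 50%, taken from dose–response curves and reported as Log(EC50 ± SEM).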

[7] = Singlet oxygen quantum yield by direct 1O2 phosphorescence, relative to [Ru; format: physicochemical; conditions: MeCN

| ΦΔ (singlet oxygen quantum yield) ([7]; λex 455 nm (excitation maximum)) | Substance | stability to ligand dissociation [1] | maximum tolerated dose (MTD) [2] | EC50 ([3]; 753 nm (200 J cm−2, 300 mW cm−2)) | photocytotoxicity with 976 nm ([3]; 976 nm regardless of the fluence (data not shown)) | reduction of cell viability ([3]; all light treatments except 810 nm, down to 2.5 μM) | protection from tumor growth (tumor-free mice) ([4]; female C57BL/6 mice vaccinated with 2-PDT treated B16F10 cells) | hazard ratios ([4]; female and male mice, vaccinated vs. unvaccinated) | protection from tumor growth (tumor-free mice) ([4]; male C57BL/6 mice vaccinated with 2-PDT treated B16F10 cells) | difference between the visible and NIR EC50 values [5] | EC50 [6] | ΦΔ (singlet oxygen quantum yield) ([7]; λex 630 nm) | ΦΔ (singlet oxygen quantum yield) ([7]; λex 753 nm) |
| --- | --- | --- | --- | --- | --- | --- | --- | --- | --- | --- | --- | --- | --- |
| – | [Ru(tpbn)(dppn)(4-pic)]Cl2 [Compound 2] | completely stable | 50 mg/kg | 2020 nM | ineffective | ≥ 60% | 80% | ≤ 0.2 | 55% | 5 fold | ≥ 46.3 µM | 0.93 | 0.86 |
| 0.17 | [Ru(tpbn)(phen)(4-pic)]Cl2 [Compound 8] | – | – | – | – | – | – | – | – | – | ≥ 46.3 µM | 0.10 | 0.10 |
